Experimental data published in the RNAGym collection of RNA variant scans (doi:10.1126/science.aae0568).
This sample holds only a part of the variants without activity.

B1: tRNA (parent)
chain: GUUCCGUUGGCGUAAUGGUAACGCGUCUCCCUCCUAAGGAGAAGACUGCGGGUUCGAGUCCCGUACGGAACG

Variants of: B1
Experiment: yeast fitness relative to wild type (ratio to wild type); higher = fitter; tRNA-Arg(CCU), competitive growth, 37 C, YPD
How it was run: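 Variants of the tRNA-Arg(CCU) gene were chemically synthesised with a 3% per-site mutation rate across 69 sites and placed at the native genomic locus in Saccharomyces cerevisiae. Six parallel replicates of the pooled strains were competed in YPD at 37°C for 24 hours, and gene amplicons from the start and end populations were read by 100-nucleotide paired-end sequencing. Darwinian fitness relative to wild type was derived from changes in genotype frequencies. Genotypes required ≥ 100 starting reads, and estimates < 0.5 were set to 0.5.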

| Variant | yeast fitness |
| --- | --- |
| G17A C33U U59G | 0.501 |
| G17A C30G A45G | 0.584 |
| U16G C24U C49G G63C | ≤ 0.5 |
| G17A C24G C29G A37U | ≤ 0.5 |
| G17A A57C | 0.581 |
| U16C C62G | 0.717 |
| U16G A37G | 0.673 |
| U16G A37U | 0.618 |
| U16G A42G A69C A70G | ≤ 0.5 |
| U16G G56U | 0.706 |
| U16G G41C | 0.604 |
| U16G A57G | 0.805 |
| G17A C22U A45G | ≤ 0.5 |
| G17A C29U C33U A57C G68U | ≤ 0.5 |
| G17A C34A C55G | ≤ 0.5 |
| G17A A21G C22A A40U C61U | ≤ 0.5 |
| U16G C46G | 1.06 |
| U16G C46A | 0.754 |
| G17A C46G A70U | 0.578 |
| G17A C33A A36U G41A G48A | ≤ 0.5 |
| G17A A21C C29U G48A | 0.652 |

| Variant | yeast fitness |
| --- | --- |
| G17A C34A A40G C66U | 0.524 |
| U16G U32C A70G | 0.984 |
| U16C G25C U47A A65G | ≤ 0.5 |
| U16G G23A A40C | ≤ 0.5 |
| G17A C30U C49U | ≤ 0.5 |
| U16G | 1 |
| G17A C27G C31A | ≤ 0.5 |
| U16C U28A | 0.827 |
| U16C G25C U26C C34U U64G | 0.528 |
| U16G C24G U59A | ≤ 0.5 |
| U16G A37G A45C C61G A69C | ≤ 0.5 |
| U16G C22G | 1 |
| U16G C22G A70G | 0.767 |
| G17A C22A | 0.645 |
| G17A C22G | 0.837 |
| U16G U26G U54G | 0.743 |
| G17A C46A C61G A69G | ≤ 0.5 |
| G17A C30G A40C A42G | ≤ 0.5 |
| G17A C22U C66U | 0.589 |
| U16G C22U A37U G50C | ≤ 0.5 |
| G17A C22A A45U C66U | ≤ 0.5 |

| Variant | yeast fitness |
| --- | --- |
| G17A C22U U28C A57G C61U A69U | ≤ 0.5 |
| U16C G23C G51C | ≤ 0.5 |
| G17A A20G A42U | 0.644 |
| G17A C29A G67C A69U | ≤ 0.5 |
| U16G A69C | 1.04 |
| U16C G41C | 0.867 |
| G17A A20G C31U U35C A57G | 0.573 |
| U16G G17A C33A | 0.539 |
| U16C U19A | 1.16 |
| U16G G44A | 0.994 |
| G17A C22G C27A C62G | ≤ 0.5 |
| G17A A20C C49G | ≤ 0.5 |
| G17A A20G A57C | 0.558 |
| U16C U32C G41C G50A C61G | 0.567 |
| U16C U32G C49G C55A | ≤ 0.5 |
| G17A C22A G63A | ≤ 0.5 |
| U16G U32G C46U | ≤ 0.5 |
| G17A C22G C31G C33G | ≤ 0.5 |
| G17A A21C C29G | 0.626 |
| G17A A40U G58C | 0.672 |
| U16G C22G G67C | 0.709 |

| Variant | yeast fitness |
| --- | --- |
| U16G C22G A43G C46G G56C A69G | ≤ 0.5 |
| U16G C30U | 0.777 |
| G17A C27G U59A C66A | ≤ 0.5 |
| U16C G38C A65U C66U | 0.569 |
| G17A C46A A65G | ≤ 0.5 |
| U16C G17C C24U | 0.559 |
| G17A A43G | 0.735 |
| G17A A43C | 0.698 |
| G17A A43U | 0.81 |
| G17A C31U C66A | ≤ 0.5 |
| U16G U26A C34U C62A | ≤ 0.5 |
| U16C G51A A70G | 0.578 |
| G17A C34U G38A | 0.581 |
| G17A A45C G63C C66U | ≤ 0.5 |
| U16C C66A | 0.711 |
| U16G A42G | 0.78 |
| G17A C34U C55G | 0.508 |
| G17A A40U G48A | ≤ 0.5 |
| U16C G48C C49U A65C A70C | ≤ 0.5 |
| G17A A43C C49U U54A G56C A65U A70C | 0.565 |
| U16C U47C U64G | ≤ 0.5 |
